For data set [1], the system named is SK-OV-3. As to the kind of experiment: Induction of apoptosis in human SKOV3 cells assessed as decrease in Bcl-2 expression at 2.5 to 10 uM incubated for 48 hrs by western blot analysis. The conditions noted are these: dose 2.5-10 µM. The class given is functional, cell-based.
Data set [2] is described as follows: Acute toxicity in SPF Kunming mouse assessed as mortality at 100 to 1000 mg/kg, po administered as single dose and measured upto 14 days post drug administration. The class given is organism-based. To be noted: in vivo, 336 h, dose 100-1000 mg/kg, time <=14 day.
The subject of data set [3] is SK-OV-3. Briefly: animal or person. To be noted: Mus musculus, SK-OV-3, po, 504 h, read-out: INH.
For data set [4], the system named is SK-OV-3. Briefly: Induction of autophagy in human SKOV3 cells assessed as increase in fluorescence intensity t 10 uM incubated for 48 hrs by immunofluorescence analysis. The class given is functional, cell-based. Put shortly: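 SK-OV-3 cells on glass coverslips infected with Ad-mCherry-GFP-LC3B for 24 h. Cells then treated at 10 µM for 48 h, fixed in 4% paraformaldehyde and examined by fluorescence microscopy.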

Data set [5] has as its target T1, Poly [ADP-ribose] polymerase 1 (Homo sapiens, UniProt P09874). As to the kind of experiment: Inhibition of PARP-1 in human SKOV3 cells assessed as intracellular poly-ADP ribose level at 2.5 to 10 uM incubated for 48 hrs by Western blot analysis. The class given is cell-based. The conditions noted are these: SK-OV-3, dose 2.5-10 µM. Put shortly: (§1)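 SK-OV-3 cells were grown in McCOY's 5A, seeded in 6-well plates and treated for 48 h. Lysate proteins were separated by 8-15 % SDS-PAGE and transferred to PVDF membranes. Membranes were blocked in 5 % nonfat milk, probed with primary antibody overnight at 4 °C and with HRP secondary antibody for 1 h at room temperature, then detected by enhanced chemiluminescence. Images are representative of 3 independent experiments.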
(A western blot detects proteins with antibodies after separation by electrophoresis.)

Data set [6] in a line: AUC (0 to infinity) in Sprague-Dawley rat at 10 mg/kg, po by LC/MS/MS analysis. The class given is ADME, organism-based. To be noted: in vivo. Further details: time infinity, route oral, dose 10 mg/kg.
Data set [7] relates to SK-OV-3. As to the kind of experiment: Induction of ROS generation in human SKOV3 cells assessed as fold increase in ROS level at 5 uM incubated for 48 hrs by DCFH-DA staining based flow cytometry relative to control. The class given is functional. For orientation: In flow cytometry, cells or beads pass a laser one at a time.
Data set [8] has as its target T1, Poly [ADP-ribose] polymerase 1. As to the kind of experiment: Inhibition of PARP-1 in human SKOV3 cells assessed as decrease in MCM3 protein expression level at 2.5 to 10 uM incubated for 48 hrs by western blot analysis. The class given is cell-based. To be noted: SK-OV-3, dose 2.5-10 µM. Put shortly: as §1
The test system of a further data set is Bel-7402. As to the kind of experiment: Antiproliferative activity against human Bel-7402 cells assessed as cell growth inhibition at 20 uM incubated for 48 hrs by MTT assay relative to control. The class given is functional. For orientation: Tetrazolium dyes change colour on reduction, which living cells bring about.
A further data set deals with Caco-2. As to the kind of experiment: Antiproliferative activity against human Caco-2 cells assessed as cell growth inhibition at 20 uM incubated for 48 hrs by MTT assay relative to control. The class given is functional.
Data set [9] in a line: Toxicity in Balb/c nude mouse xenografted with human SKOV3 cells assessed as histological changes in kidney at 25 to 50 mg/kg, po for 21 days by H and E staining based microscopic analysis. The class given is organism-based. The conditions noted are these: in vivo, 504 h, dose 25-50 mg/kg, time 21 day. Put shortly: (§2)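 SK-OV-3 xenografts in female BALB/c nude mice were dosed orally at 25 or 50 mg/kg in 0.5% CMC-Na for 21 days. Tumours were then snap-frozen in liquid nitrogen or fixed in 10% neutral-buffered formalin. Analysis used western blotting, H&E and immunohistochemistry on paraffin sections (Ki67, γ-H2AX).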

The subject of data set [10] is SK-OV-3. As to the kind of experiment: Antitumor activity against human SKOV3 cells xenografted in Balb/c nude mouse assessed as increase in gamma-H2AX protein expression in tumor at 25 to 50 mg/kg, po for 21 days by western blot analysis. The class given is functional, organism-based. To be noted: dose 25-50 mg/kg, time 21.0 day. Put shortly:
as §2

The subject of data set [11] is SK-OV-3. As to the kind of experiment: Induction of cell cycle arrest in human SKOV3 cells assessed as reduction in cyclin B1 expression at 2.5 to 10 uM incubated for 48 hrs by western blot analysis. The class given is functional, cell-based. The conditions noted are these: dose 2.5-10 µM.
In data set [12] the test system is SK-OV-3. Briefly: Induction of cell cycle arrest in human SKOV3 cells assessed as accumulation at G2/M phase incubated for 48 hrs by propidium iodide staining based flow cytometry analysis. The class given is functional. Put shortly: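 SK-OV-3 cells in 6-well plates incubated 24 h, then treated 48 h. Cells harvested, fixed, stained with propidium iodide and analysed by flow cytometry.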

A short description of data set [13]: Half-life in Sprague-Dawley rat at 2 mg/kg, iv by LC/MS/MS analysis. The class given is ADME, organism-based. The conditions noted are these: in vivo. The method, boiled down: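 Male Sprague-Dawley rats, 4 per group, dosed once orally at 10 mg/kg or intravenously at 2 mg/kg. Blood taken from the saphenous vein for plasma. Drug levels measured by LC-MS-MS, with parameters derived by noncompartmental analysis.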

Data set [14] is described as follows: Selectivity index, ratio of IC50 for inhibition of human recombinant N-terminal GST-tagged PARP-2 to IC50 for inhibition of human recombinant GST-tagged PARP-1.
A short description of data set [15]: Acute toxicity in SPF Kunming mouse assessed as change in body weight at 100 to 1000 mg/kg, po administered as single dose and measured upto 14 days post drug administration. The conditions noted are these: in vivo, 336 h, dose 100-1000 mg/kg, time <=14 day. The class given is organism-based. The method, boiled down:
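Single oral dose groups at 0 (physiological saline blank, equal volume), 100, 500 and 1000 mg/kg. Mice housed with free access to water and food in stainless cages, 25 ± 1 °C, 12-h light/dark cycle. Survival, body weight and abnormalities recorded up to 14 days post-treatment.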

Data set [16] has as its system SK-OV-3. As to the kind of experiment: Antitumor activity against human SKOV3 cells xenografted in Balb/c nude mouse assessed as tumor growth inhibition administered orally for 21 days and measured every third day. The class given is functional, cell-based. The conditions noted are these: dose 25-50 mg/kg, time 21.0 day. Put shortly:
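Female BALB/c nu/nu mice, 6-8 weeks old, kept under SPF conditions. Each received 5×10^6 SK-OV-3 cells s.c. At 80–120 mm3 tumour volume, mice were split into four groups (n=6). […] Caliper measurement every three days; volume = X × (Y2/2).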

For a further data set, the system named is HepG2. Briefly: Antiproliferative activity against human HepG2 cells assessed as cell growth inhibition at 20 uM incubated for 48 hrs by MTT assay relative to control. The class given is functional.
The target in data set [17] is T1, Poly [ADP-ribose] polymerase 1. As to the kind of experiment: Inhibition of PARP-1 in human SKOV3 cells assessed as increase in gammaH2AX expression level at 2.5 to 10 uM incubated for incubated for 48 hrs by western blot analysis. The class given is cell-based. The conditions noted are these: SK-OV-3, dose 2.5-10 µM. The method, boiled down: as §1
Data set [18] shares this target. Briefly: Inhibition of PARP-1 in human SKOV3 cells assessed as inhibition of H2O2-induced poly-ADP ribose formation preincubated for 4 hrs followed by H2O2 addition and incubated overnight by Alexa Fluor 488 staining based confocal microscopic analysis. The class given is cell-based. To be noted: SK-OV-3, in the assay text read “incubated for 5 mins” for “incubated overnight”. Put shortly:
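SK-OV-3 cells were seeded in 96-well plates and grown for 24 h, exposed to compound for 4 h, then to 10 mM H2O2 for 5 min. Cells were fixed and incubated with anti-PAR primary antibody overnight at 4 °C, then with Alexa Fluor 488 secondary antibody. Nuclei were stained with 1 % DAPI and imaged by confocal microscopy.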

Data set [19] relates to SK-OV-3. Briefly: Induction of autophagy in human SKOV3 cells assessed as increase in Beclin-1 protein level at 10 uM incubated for 48 hrs by western blot analysis. The class given is functional, cell-based. Put shortly: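 SK-OV-3 cells in 6-well plates treated 48 h. Lysates separated by 8-15% SDS-PAGE and transferred to PVDF. Membranes blocked in 5% milk and probed overnight at 4 °C with LC3 or Beclin 1 antibodies. HRP secondary applied 1 h at room temperature; detection by ECL.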

The subject of data set [20] is SK-OV-3. As to the kind of experiment: Antitumor activity against human SKOV3 cells xenografted in Balb/c nude mouse assessed as tumor growth inhibition at 50 mg/kg, po for 21 days and measured every third day. To be noted: SK-OV-3, po, 504 h, read-out: INH.

From ChEMBL document CHEMBL4765243, “Discovery of Novel Bromophenol-Thiosemicarbazone Hybrids as Potent Selective Inhibitors of Poly(ADP-ribose) Polymerase-1 (PARP-1) for Use in Cancer” (J Med Chem, 2019) come the findings set out here.

As a reminder, the inhibition is the relative decrease from the control value, in per cent. Broadly, the AUC is concentration integrated over time. Lower therefore signals less exposure. In general, half-life refers to the time in which the quantity being followed falls by half. Low readings indicate rapid decline, high ones slow decline.

Active and inactive are the calls of the source. The rule behind the calls is not given here.

T1 sequence (P09874 whole entry): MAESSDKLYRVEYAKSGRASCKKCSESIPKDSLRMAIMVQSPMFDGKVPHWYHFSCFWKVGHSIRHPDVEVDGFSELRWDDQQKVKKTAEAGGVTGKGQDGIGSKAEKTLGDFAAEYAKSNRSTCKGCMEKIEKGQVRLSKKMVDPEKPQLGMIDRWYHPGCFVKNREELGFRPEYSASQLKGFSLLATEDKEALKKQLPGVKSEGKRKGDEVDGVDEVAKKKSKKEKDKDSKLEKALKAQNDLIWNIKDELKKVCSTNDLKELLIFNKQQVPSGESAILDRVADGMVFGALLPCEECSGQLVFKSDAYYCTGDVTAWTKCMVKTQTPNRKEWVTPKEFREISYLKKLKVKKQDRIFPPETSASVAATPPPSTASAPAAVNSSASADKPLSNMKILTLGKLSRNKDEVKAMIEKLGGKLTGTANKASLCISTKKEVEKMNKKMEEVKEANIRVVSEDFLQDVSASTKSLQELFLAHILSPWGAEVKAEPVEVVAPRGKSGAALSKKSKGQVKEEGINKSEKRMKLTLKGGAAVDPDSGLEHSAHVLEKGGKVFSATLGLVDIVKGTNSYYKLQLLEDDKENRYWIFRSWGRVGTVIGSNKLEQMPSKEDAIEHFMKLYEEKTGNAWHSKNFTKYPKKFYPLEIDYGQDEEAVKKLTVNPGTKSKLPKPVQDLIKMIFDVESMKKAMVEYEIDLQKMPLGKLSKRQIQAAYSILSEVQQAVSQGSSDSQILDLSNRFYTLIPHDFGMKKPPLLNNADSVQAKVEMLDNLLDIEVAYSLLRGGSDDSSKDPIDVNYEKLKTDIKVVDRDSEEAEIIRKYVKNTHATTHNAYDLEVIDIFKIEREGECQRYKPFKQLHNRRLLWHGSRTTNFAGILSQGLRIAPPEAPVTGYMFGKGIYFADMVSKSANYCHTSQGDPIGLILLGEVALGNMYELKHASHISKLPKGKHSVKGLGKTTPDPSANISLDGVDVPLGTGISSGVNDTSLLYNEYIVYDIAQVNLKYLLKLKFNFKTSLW

`COc1cc(/C=N/NC(N)=S)c(Br)c(Br)c1OC`: the result in the data set on SK-OV-3 [1], in the data set on SK-OV-3 [4], with SK-OV-3 [10], in the data set on SK-OV-3 [11] and with SK-OV-3 [19] was Active. Also, the Activity result was “Non-Toxic” in [2], “Non-Toxic” in [9], “Dose-dependent effect” in the data set on SK-OV-3 [12] and “Non-Toxic” in data set [15]. The inhibition in vivo at 25 mg/kg in the data set on SK-OV-3 [3] was found to be 70%. In addition, the inhibition result in data set [5], in [8], in [17] and in data set [18] was “Active” in each case. In addition, the AUC in data set [6] worked out at 0.0839 µM·h. Also, in the data set with SK-OV-3 [7], the “fold change (FC)” value is listed as 2.51. Also, the results for the inhibition at 20 µM in the data set with Bel-7402, in the data set on Caco-2 and with HepG2 were 63.5%, 59.6% and 71.6%, respectively. Besides, in data set [13], the half-life was 47.4 min. The Ratio IC50 in [14] was > 33.9. In the data set with SK-OV-3 [16], the inhibition result is “Dose-dependent effect”. Moreover, in the data set on SK-OV-3 [20], the inhibition in vivo at 50 mg/kg is 58.7%.
